Compound activity as filed in PubChem BioAssay.
Shown are actives, neighbours in structure and some others; about 1.9% of the full set was active somewhere.
MT1-MMP act inh = inhibitors of human MT1-MMP activation; P50281; GFP/RFP ratio change, % at 20 µM; AID 651647; HT1080 RFP-PRO-GFP cells, GFP/RFP ratio fluorescence, overnight; percent of plate control window, DMSO zero; 360,000 compounds, 0.061% hits;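 active = GFP/RFP ratio change of at least 30% with cell ATP level not reduced by more than half and red fluorescence within 50% of control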
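Read-out: GFP/RFP fluorescence ratio; Test system: RFP-PRO-GFP reporter HT1080 cells; Compound dosing: single-point 20 µM compound, 1% DMSO; Times: overnight compound exposure at 37 °C.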
PG9 binder = small molecules binding HIV-1 gp120 antibody PG9; TR-FRET gp120-PG9 antibody binding; inhibition, % at 6.7 µM; 360,000 compounds, 0.43% hits; in the data active = inhibition above about 8.5%
SKN-1 inh = blocks SKN-1 activity in C. elegans; C. elegans VP596 Pgst-4::GFP/RFP ratio, acrylamide-induced, 24 h; inhibition, % at 21.8 µM; 360,000 compounds, 0.49% hits;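 active = interference check ratio from 0.5 to 1.5 plus GFP to RFP signal ratio inhibition reaching or exceeding a fixed threshold, cut at about 30% in these data, passing the limit was not always enough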
NR2E3 ag-1 = agonists of human nuclear receptor NR2E3. Q9Y5X4. 320,000 compounds, 0.12% hits. inhibition of corepressor binding, % at 4.78 µM. GST-NR2E3/biotin-RetCOR TR-FRET, 1536-well;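 active = percent inhibition above the cutoff of mean plus 3 SD of all tested compounds, set per screening campaign, cut at about 20% in these data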
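system = GST-tagged NR2E3 plus biotinylated RetCOR corepressor | input = 1.35 nM GST-NR2E3 | also added = 7 nM biotin-RetCOR | schedule = 5 h incubation at 4 °C | measured by = TR-FRET with europium anti-GST and streptavidin-D2, 340 nm excitation | read-out = percent loss of FRET ratio relative to control wells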
NR2E3 ag-2 = human photoreceptor-specific nuclear receptor agonism; 360,000 compounds, 0.35% hits; CHO-S Gal4-NCOR/VP16-NR2E3 two-hybrid, luciferase; AID 602229; inhibition of corepressor binding, % at 3.98 µM;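 active = inhibition above the mean of all tested compounds plus 3 SD, cut at about 70% in these data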;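 note: higher means lower luciferase signal from less NR2E3 corepressor binding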
Rev-erbA mod = modulators of human Rev-erb alpha DNA binding; P20393; Rev-erbα–FITC-DNA binding, fluorescence polarization, 90 min; activity, % at 10 µM; 370,000 compounds, 0.79% hits; AID 1259318;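 active = activity above about 14%, limit read from the data; passing the limit was not always enough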
Target sequence (P20393 whole entry, looked up): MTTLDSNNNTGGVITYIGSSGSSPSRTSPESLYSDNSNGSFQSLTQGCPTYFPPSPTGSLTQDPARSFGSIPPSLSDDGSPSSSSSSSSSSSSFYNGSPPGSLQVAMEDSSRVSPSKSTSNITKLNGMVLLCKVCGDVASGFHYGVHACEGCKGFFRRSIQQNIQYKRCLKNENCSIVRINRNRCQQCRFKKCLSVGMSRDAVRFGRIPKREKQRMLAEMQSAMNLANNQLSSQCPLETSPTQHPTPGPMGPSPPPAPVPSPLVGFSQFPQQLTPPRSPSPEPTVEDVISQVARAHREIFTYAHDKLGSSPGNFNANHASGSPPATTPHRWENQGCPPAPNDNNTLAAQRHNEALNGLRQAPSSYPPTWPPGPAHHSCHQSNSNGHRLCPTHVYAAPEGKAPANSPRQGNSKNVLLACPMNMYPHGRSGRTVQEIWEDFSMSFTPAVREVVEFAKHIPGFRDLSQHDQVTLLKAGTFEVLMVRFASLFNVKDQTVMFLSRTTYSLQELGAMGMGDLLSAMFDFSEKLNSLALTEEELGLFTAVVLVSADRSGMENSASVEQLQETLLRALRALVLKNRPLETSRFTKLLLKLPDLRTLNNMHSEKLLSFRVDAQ
NR2E3 ag confirm = confirmation of human NR2E3 agonists | AID 624378 | shares compounds with NR2E3 ag-2 | CHO-S mammalian two-hybrid NR2E3-NCOR, luciferase luminescence | 2,300 compounds, 51% hits | inhibition, % at 3.98 µM;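 active = average inhibition above a cutoff equal to the mean inhibition of all tested compounds plus one SD, cut at about 70% in these data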
VP16 counter = reduces GAL4-VP16 reporter signal in NR2E3 counterscreen; inhibition, % at 3.98 µM; 2,300 compounds, 29% hits; CHO-S GAL4-VP16 luciferase reporter, luminescence; shares compounds with NR2E3 ag-2;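 active = mean inhibition above a cutoff equal to the average over all tested compounds plus one standard deviation, cut at about 70% in these data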;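 note: luciferase from a UAS reporter driven by GAL4-VP16 transactivation; higher means less reporter light so more repression of VP16 activity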
A number is an active result.

Screening CC(Cl)=CCn1c(NCCc2ccccc2)nc2c1c(=O)n(C)c(=O)n2C returned MT1-MMP act inh inactive, PG9 binder inactive, SKN-1 inh inactive, NR2E3 ag-2 inactive, Rev-erbA mod inactive, NR2E3 ag confirm 91 and VP16 counter 71.
COc1cc(C(=O)Nc2ccc(-c3nc4cc(C)ccc4o3)c(O)c2)cc(OC)c1OC was read as MT1-MMP act inh inactive, PG9 binder inactive, SKN-1 inh inactive, NR2E3 ag-1 inactive, NR2E3 ag-2 inactive and Rev-erbA mod inactive.
`COc1ccc(CNc2ncnc3c2[nH]c2ccccc23)cc1` gave MT1-MMP act inh inactive, PG9 binder inactive, SKN-1 inh inactive, NR2E3 ag-1 inactive, NR2E3 ag-2 inactive, Rev-erbA mod inactive, NR2E3 ag confirm 89 and VP16 counter 72.
`CC(C)N1CCc2c(sc(NC(=O)c3ccc([N+](=O)[O-])o3)c2C(N)=O)C1` gave MT1-MMP act inh inactive, PG9 binder inactive, SKN-1 inh inactive, NR2E3 ag-1 inactive, NR2E3 ag-2 inactive, Rev-erbA mod inactive, NR2E3 ag confirm 84 and VP16 counter inactive.
For CCNC(=O)CSc1nc2sccc2c(=O)n1-c1ccccc1 the results were MT1-MMP act inh inactive, PG9 binder inactive, SKN-1 inh inactive, NR2E3 ag-1 inactive, NR2E3 ag-2 inactive and Rev-erbA mod inactive.
Screening O=C(Nc1ccccc1)c1ccccc1NS(=O)(=O)c1ccc(Cl)s1 returned MT1-MMP act inh inactive, PG9 binder inactive, SKN-1 inh inactive, NR2E3 ag-1 inactive, NR2E3 ag-2 102.3, Rev-erbA mod inactive, NR2E3 ag confirm 98.8 and VP16 counter 85.7.
For CC(C)CN1C(=O)C[C@@]2(C(=O)N(C)c3ccc(NC(=O)C(C)(C)C)cc32)C1c1ccccc1 (stereo not given in full) the results were Rev-erbA mod inactive.
COc1ccccc1NS(=O)(=O)c1ccc2oc(SC(C)C(=O)N3CCNC3=O)nc2c1 (stereo not given) was read as MT1-MMP act inh inactive, PG9 binder inactive, SKN-1 inh inactive, NR2E3 ag-1 inactive, NR2E3 ag-2 inactive, Rev-erbA mod inactive, NR2E3 ag confirm inactive and VP16 counter inactive.
`O=C(O)CC(S)C(=O)O` (stereo not given) gave Rev-erbA mod inactive.
For O=C(OCC#CCSc1nnc(-c2cccc3ccccc23)o1)c1sccc1Cl the results were Rev-erbA mod inactive.
For C/C(=N/NS(=O)(=O)c1ccc(CC(C)C)cc1)c1ccncc1 the results were MT1-MMP act inh inactive, PG9 binder inactive, SKN-1 inh inactive, NR2E3 ag-1 inactive, NR2E3 ag-2 104, Rev-erbA mod inactive, NR2E3 ag confirm inactive and VP16 counter inactive.
`CC(=O)c1ccc(NS(=O)(=O)c2ccc(CC(C)C)cc2)cc1` gave MT1-MMP act inh inactive, PG9 binder inactive, SKN-1 inh inactive, NR2E3 ag-1 inactive, NR2E3 ag-2 inactive, Rev-erbA mod inactive, NR2E3 ag confirm 90 and VP16 counter inactive.
COCc1[nH]nc2c1C(c1ccc(Br)cc1)N(c1ccc(OC)cc1)C2=O (stereo not given) was read as PG9 binder inactive and Rev-erbA mod inactive.
For COC(=O)[C@]12C[C@H](CC(=O)N3CCC(c4ccccc4)CC3)C(=O)N(Cc3ccccc3)C1=C[C@H](COCc1ccccc1)O[C@@H]2C the results were Rev-erbA mod inactive.
CCN(CC)c1ccc(/C=N/NC(=S)NC)c(O)c1 was read as MT1-MMP act inh inactive, PG9 binder inactive, SKN-1 inh inactive, NR2E3 ag-1 inactive, NR2E3 ag-2 inactive, Rev-erbA mod inactive, NR2E3 ag confirm inactive and VP16 counter inactive.
Screening CCCc1nc2ccccc2n1C(C(=O)NC(C)(C)C)C1CC1 (stereo not given) returned MT1-MMP act inh inactive, PG9 binder inactive, SKN-1 inh inactive and Rev-erbA mod inactive.
Screening Nc1ccn(C2C=CC(CO)O2)c(=O)n1 (stereo not given) returned MT1-MMP act inh inactive, PG9 binder inactive, SKN-1 inh inactive, NR2E3 ag-2 inactive and Rev-erbA mod inactive.
For COC1=C(OC)C(=O)C(CCCCCCCCCCO)=C(C)C1=O the results were MT1-MMP act inh inactive, PG9 binder inactive, SKN-1 inh inactive, NR2E3 ag-2 inactive, Rev-erbA mod inactive, NR2E3 ag confirm inactive and VP16 counter inactive.
`COc1ccc(NC(=O)COc2ccc(Br)cc2)c(OC)c1` gave MT1-MMP act inh inactive, PG9 binder inactive, SKN-1 inh inactive, NR2E3 ag-1 inactive, NR2E3 ag-2 inactive and Rev-erbA mod inactive.
`O=c1[nH]nc(Cc2ccc(Cl)cc2)c2ccccc12` gave MT1-MMP act inh inactive, PG9 binder inactive, SKN-1 inh inactive, NR2E3 ag-1 inactive, NR2E3 ag-2 inactive and Rev-erbA mod inactive.
For CCOC(=O)C1=C(C(=O)OCC)C2N(Cc3ccc(C(F)(F)F)cc3)c3ccccc3[C@@]23C[C@@H](C(=O)OC)N(S(=O)(=O)c2ccccc2C)C3=N1 (stereo not given in full) the results were PG9 binder inactive and Rev-erbA mod inactive.
CC(=O)N1CCc2c(sc(NC(=O)c3ccc([N+](=O)[O-])o3)c2C#N)C1 was read as MT1-MMP act inh inactive, PG9 binder inactive, SKN-1 inh inactive, NR2E3 ag-2 inactive, Rev-erbA mod inactive, NR2E3 ag confirm inactive and VP16 counter inactive.
Cn1c(=O)c2ccccc2n(C)c1=O was read as PG9 binder inactive and Rev-erbA mod inactive.
`O=c1cc(-c2ccccc2)[nH]n1-c1ccccc1` gave MT1-MMP act inh inactive, PG9 binder inactive, SKN-1 inh inactive, NR2E3 ag-2 inactive and Rev-erbA mod inactive.
COc1ccc(NS(=O)(=O)c2ccc3oc(SCc4ccc(F)cc4)nc3c2)cc1 was read as MT1-MMP act inh inactive, PG9 binder inactive, SKN-1 inh inactive, NR2E3 ag-1 inactive, NR2E3 ag-2 inactive, Rev-erbA mod inactive, NR2E3 ag confirm 85.1 and VP16 counter inactive.
`Oc1ccc(O)c(C=NNC(=S)NC2CC3CC2C2C=CCC32)c1` (stereo not given) gave MT1-MMP act inh inactive, PG9 binder inactive, SKN-1 inh inactive, NR2E3 ag-2 inactive, Rev-erbA mod inactive, NR2E3 ag confirm inactive and VP16 counter inactive.
O=C(Nc1ccccc1Cc1ccccc1)c1ccccc1NS(=O)(=O)c1ccc(Cl)s1 was read as MT1-MMP act inh inactive, PG9 binder inactive, SKN-1 inh inactive, NR2E3 ag-1 inactive, NR2E3 ag-2 97.6, Rev-erbA mod inactive, NR2E3 ag confirm 97.8 and VP16 counter 86.1.
